Measurements taken from ChEMBL document CHEMBL1133586, “The cyclohexene ring system as a furanose mimic: synthesis and antiviral activity of both enantiomers of cyclohexenylguanine” (2000).
Values after ≈ are worked out from the molar mass of the structure shown. Values joined by “and” are separate entries in the source; they are usually repeats but may differ in a detail not shown here. Equal entries are not always repeated.

Columns and labels:
[1] = Minimum inhibitory concentration was determined against HSV-2 (196) in E6SM cell culture; type: functional, herpes simplex virus
Method in brief: (§1)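 Confluent E6SM cultures in microtiter trays were infected with 100 CCID50 of virus. After 1 h adsorption, residual virus was removed and cultures were incubated with varying compound concentrations. Cytopathicity was read once virus controls reached completion. The value is the concentration reducing virus-induced cytopathogenicity by 50%, as the mean of two independent determinations.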

[2] = Selectivity index was determined against CMV (Davis) in HEL cells; type: functional
[3] = Selectivity index was determined against CMV (AD 169) in HEL cells; type: functional
HeLa = test: Cytotoxicity concentration required to microscopically detectable alteration of cell morphology in HeLa; type: functional, Homo sapiens
Method in brief: (§2)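 Cytotoxicity was scored as the minimum concentration giving a microscopically detectable change in normal cell morphology of E6SM, HeLa or Vero cell cultures.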

[4] = Selectivity index was determined againstHSV-2 (196) in E6SM cell culture; type: functional
[5] = Minimum inhibitory concentration was determined against HSV-2 (Lyons) in E6SM cell culture; type: functional, herpes simplex virus; method in brief: as §1
Human alphaherpesvirus 3 [6] = test: (§3) Minimum inhibitory concentration was determined against VZV (TK-YS/R) in HEL cells; type: functional
Method in brief: (§4)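 HEL cell cultures were infected with 20 PFU of virus and incubated with varying compound concentrations. The value is the concentration reducing virus plaque formation by 50%, as the mean of two independent determinations.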

[7] = Selectivity index was determined in HSV-1 (KOS) in E6SM cell culture; type: functional
Human alphaherpesvirus 3 [8] = test: (§5) Minimum inhibitory concentration was determined against VZV (TK-07/1) in HEL cells; type: functional; method in brief: as §4
Human alphaherpesvirus 3 [9] = test: as §3; type: functional; method in brief: as §4; remark: listed apart in the source
HEL [10] = test: Cytotoxicity concentration required to inhibit the cell growth by 50% in HEL; type: functional, Homo sapiens
Method in brief: (§6)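 In HEL cells, cytotoxicity was measured as inhibition of normal cell growth, and the value is the concentration reducing cell growth by 50%.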

Cytomegalovirus [11] = test: Minimum inhibitory concentration was determined in CMV (AD169) in HEL cell; type: functional; conditions: Human betaherpesvirus 5; method in brief: as §4
HEL [12] = test: Cytotoxicity concentration required to reduce cell growth by 50% in HEL; type: functional, Homo sapiens; method in brief: as §6
Human alphaherpesvirus 3 [13] = test: (§7) Minimum inhibitory concentration was determined against VZV (YS) in HEL cells; type: functional; method in brief: as §4
[14] = Selectivity index was determined against VZV (YS) in HEL cells; type: functional
[15] = Selectivity index was determined against VZV (OKA) in HEL cells; type: functional
[16] = Selectivity index was determined against VZV (TK-YS/R) in HEL cells; type: functional
Cytomegalovirus [17] = test: Minimum inhibitory concentration was determined in CMV (Davis) in HEL cell; type: functional; conditions: Human betaherpesvirus 5; method in brief: as §4
Cytomegalovirus [18] = test: Minimum inhibitory concentration was determined against CMV (Davis) in HEL cell; type: functional; conditions: Human betaherpesvirus 5; method in brief: as §4
Human alphaherpesvirus 1 [19] = test: (§8) Minimum inhibitory concentration was determined against HSV-1 (McIntyre) in E6SM cell culture; type: functional, herpes simplex virus; method in brief: as §1
Human alphaherpesvirus 1 [20] = test: Minimum inhibitory concentration was determined against HSV-1 (F) in E6SM cell culture; type: functional, herpes simplex virus; method in brief: as §1
[21] = Minimum inhibitory concentration was determined against HSV-2 (G) in E6SM cell culture; type: functional, herpes simplex virus; method in brief: as §1
[22] = Selectivity index was determined against HSV-1 (TK-/TK+VMW1837) in E6SM cell culture; type: functional
[23] = Minimum inhibitory concentration was determined against HSV-1 (KOS) in E6SM cell culture; type: functional, herpes simplex virus; method in brief: as §1
[24] = Selectivity index was determined against HSV-1 (F) in E6SM cell culture; type: functional
[25] = Selectivity index was determined against HSV-2 (Lyons) in E6SM cell culture; type: functional
Cytomegalovirus [26] = test: Minimum inhibitory concentration was determined against CMV (AD 169) in HEL cells; type: functional; conditions: Human betaherpesvirus 5; method in brief: as §4
[27] = Minimum inhibitory concentration was determined against HSV-1 (TK-/TK+VMW1837) in E6SM cell culture; type: functional, herpes simplex virus; method in brief: as §1
Human alphaherpesvirus 3 [28] = test: (§9) Minimum inhibitory concentration was determined against VZV (OKA) in HEL cells; type: functional; method in brief: as §4
E6SM = test: Cytotoxicity concentration required to microscopically detectable alteration of cell morphology in E6SM; type: functional, Homo sapiens; method in brief: as §2
Human alphaherpesvirus 3 [29] = test: as §3
Human alphaherpesvirus 2 = test: Minimum inhibitory concentration was determined against HSV-2 (G) in E6SM cell culture
Human alphaherpesvirus 3 [30] = test: as §9
[31] = as §7; conditions: Human alphaherpesvirus 1
Vero = test: Cytotoxicity concentration required to microscopically detectable alteration of cell morphology in Vero; type: functional, Chlorocebus sabaeus; method in brief: as §2
[32] = as §8; type: functional, herpes simplex virus; conditions: Human alphaherpesvirus 1; method in brief: as §1
Human alphaherpesvirus 3 [33] = test: as §5
[34] = Minimum inhibitory concentration was determined against HSV-1 (TK-KOS ACV) in E6SM cell culture; type: functional, herpes simplex virus; conditions: Human alphaherpesvirus 1; method in brief: as §1
[35] = Minimum inhibitory concentration was determined against HSV-2 (G) in E6SM cell culture; conditions: Human alphaherpesvirus 2
HEL [36] = test: Cytotoxicity concentration required to microscopically detectable alteration of cell morphology HEL; type: functional, Homo sapiens
Cytomegalovirus [37] = test: Minimum inhibitory concentration was determined against CMV(Davis) in E6SM cell culture; type: functional; conditions: Human betaherpesvirus 5; method in brief: as §1
Cytomegalovirus [38] = test: Minimum inhibitory concentration was determined against CMV(AD169) in E6SM cell culture; type: functional; conditions: Human betaherpesvirus 5; method in brief: as §1
Human alphaherpesvirus 1 [39] = test: Minimum inhibitory concentration was determined against HSV-1 (TK-/TK+VMW1837) in E6SM cell culture
Human alphaherpesvirus 1 [40] = test: Minimum inhibitory concentration was determined against HSV-1 (G) in E6SM cell culture; type: functional, herpes simplex virus; method in brief: as §1
[41] = Human alphaherpesvirus 1, read-out: MIC
[42] = Human alphaherpesvirus 3, read-out: MIC

In the case of `Nc1nc(O)c2ncn(C3C=CC(CO)C(O)C3)c2n1` (stereo not drawn), the MIC [1] is reported as 0.07 µg/mL (≈ 0.252 µM), the MIC [1, 41] is reported as 0.1 µg/mL (≈ 0.361 µM) and the Selectivity index [2] is reported as >12 and >25. The Selectivity index [3] was >13 and >30, the Cytotoxicity (HeLa) was 400 µg/mL and the Selectivity index [4] was greater than 160. For the same compound, the MIC [5] was 0.07 µg/mL (≈ 0.252 µM), the MIC (Human alphaherpesvirus 3 [6]) was 6.8 µg/mL (≈ 24.5 µM) and the Selectivity index [7] was greater than 5000. The MIC (Human alphaherpesvirus 3 [8]) was 5.8 µg/mL and 2.1 µg/mL, the MIC (Human alphaherpesvirus 3 [9]) was 2.8 µg/mL (≈ 10.1 µM) and the Cytotoxicity (HEL [10]) was greater than 20 µg/mL. For the same compound, the MIC (Cytomegalovirus [11]) was 0.6 µg/mL (≈ 2.16 µM), the Cytotoxicity (HEL [12]) was greater than 20 µg/mL and the MIC (Human alphaherpesvirus 3 [13]) was 1.2 µg/mL and 0.49 µg/mL. The Selectivity index [14] was >16 and >40, the Selectivity index [15] was >10 and >30 and the Selectivity index [16] was >3 and >7. It also gave an MIC (Cytomegalovirus [17]) of 0.8 µg/mL (≈ 2.89 µM), an MIC (Cytomegalovirus [18]) of 1.7 µg/mL (≈ 6.13 µM) and an MIC (Human alphaherpesvirus 1 [19]) of 0.004 µg/mL (≈ 0.0144 µM). The MIC (Human alphaherpesvirus 1 [19]; [41]) was 0.004 µg/mL (≈ 0.0144 µM), the MIC (Human alphaherpesvirus 1 [20]) was 0.002 µg/mL (≈ 0.00721 µM) and the MIC (Human alphaherpesvirus 1 [20]; [41]) was 0.003 µg/mL (≈ 0.0108 µM). The MIC [21] was 0.05 µg/mL (≈ 0.18 µM), the MIC [21, 41] was 0.07 µg/mL (≈ 0.252 µM) and the Selectivity index [22] was >1.6 and >4. The MIC [23] was 0.002 µg/mL (≈ 0.00721 µM), the MIC [23, 41] was 0.003 µg/mL (≈ 0.0108 µM) and the Selectivity index [24] was >5 and >2. The Selectivity index [25] was >2.2 and >5, the MIC (Cytomegalovirus [26]) was 1.5 µg/mL (≈ 5.41 µM) and the MIC [27] was 0.01 µg/mL (≈ 0.0361 µM). For the same compound, the MIC [27, 41] was 0.01 µg/mL (≈ 0.0361 µM) and the MIC (Human alphaherpesvirus 3 [28]) was 1.9 µg/mL and 0.64 µg/mL.

`Nc1nc2c(ncn2COCCO)c(=O)[nH]1` [ACYCLOVIR] gave a Cytotoxicity (E6SM) greater than 50 µg/mL, an MIC (Human alphaherpesvirus 3 [29]) of 28 µg/mL (≈ 124 µM) and an MIC ([1]; Human alphaherpesvirus 2) of 0.02 µg/mL (≈ 0.0888 µM). For the same compound, the MIC (Human alphaherpesvirus 2) was 0.02 µg/mL (≈ 0.0888 µM), the MIC [5] was 0.02 µg/mL (≈ 0.0888 µM) and the MIC (Human alphaherpesvirus 3 [30]) was 0.8 µg/mL (≈ 3.55 µM). It also gave an MIC [31] of 1.1 µg/mL (≈ 4.88 µM), a Cytotoxicity (Vero) greater than 400 µg/mL and an MIC [32] of 0.005 µg/mL (≈ 0.0222 µM). It also gave an MIC (Human alphaherpesvirus 1 [20]; [41]) of 0.003 µg/mL (≈ 0.0133 µM), an MIC (Human alphaherpesvirus 3 [33]) of 13 µg/mL (≈ 57.7 µM) and an MIC [23, 41] of 0.01 µg/mL (≈ 0.0444 µM). It also gave an MIC ([27]; Human alphaherpesvirus 1) of 0.07 µg/mL (≈ 0.311 µM) and an MIC [34] of 9.6 µg/mL (≈ 42.6 µM).

Compound `O=c1[nH]c(=O)n([C@H]2C[C@H](O)[C@@H](CO)O2)cc1/C=C/Br` [BRIVUDINE] has a Cytotoxicity (E6SM) greater than 400 µg/mL, an MIC [1, 41] greater than 80 µg/mL and an MIC [35] greater than 80 µg/mL. The Cytotoxicity (HeLa) was greater than 400 µg/mL, the MIC [5] was greater than 80 µg/mL and the Cytotoxicity (HEL [36]) was greater than 200 µg/mL. For the same compound, the MIC (Human alphaherpesvirus 3 [8]; [42]) was greater than 20 µg/mL, the MIC (Human alphaherpesvirus 3 [9]) was greater than 50 µg/mL and the Cytotoxicity (HEL [12]) was greater than 50 µg/mL. For the same compound, the MIC (Human alphaherpesvirus 3 [13]; [42]) was 0.03 µg/mL (≈ 0.0901 µM), the Cytotoxicity (Vero) was greater than 400 µg/mL and the MIC (Human alphaherpesvirus 1 [19]; [41]) was 0.001 µg/mL (≈ 0.003 µM). It also gave an MIC (Human alphaherpesvirus 1 [20]; [41]) of 0.001 µg/mL (≈ 0.003 µM), an MIC [23, 41] of 0.001 µg/mL (≈ 0.003 µM) and an MIC [27, 41] greater than 80 µg/mL. For the same compound, the MIC [34] was greater than 80 µg/mL and the MIC (Human alphaherpesvirus 3 [28]; [42]) was 0.003 µg/mL (≈ 0.00901 µM).

In the case of `Nc1ccn(C[C@@H](CO)OCP(=O)(O)O)c(=O)n1.O.O` [CIDOFOVIR], the MIC (Cytomegalovirus [37]) is reported as 0.2 µg/mL, the Cytotoxicity (E6SM) is reported as greater than 50 µg/mL and the Cytotoxicity (HEL [36]) is reported as greater than 50 µg/mL. The MIC (Cytomegalovirus [38]) was 0.08 µg/mL.

`Nc1nc2c(ncn2COC(CO)CO)c(=O)[nH]1` [GANCICLOVIR] showed an MIC (Cytomegalovirus [37]) of 0.8 µg/mL (≈ 3.13 µM), a Cytotoxicity (E6SM) greater than 50 µg/mL and an MIC ([1]; Human alphaherpesvirus 2) of 0.001 µg/mL (≈ 0.00392 µM). The MIC [5] was 0.001 µg/mL (≈ 0.00392 µM), the Cytotoxicity (HEL [36]) was greater than 50 µg/mL and the MIC (Human alphaherpesvirus 1 [39]) was 0.01 µg/mL (≈ 0.0392 µM). The MIC (Cytomegalovirus [38]) was 0.6 µg/mL (≈ 2.35 µM), the MIC (Human alphaherpesvirus 1 [40]) was 0.002 µg/mL (≈ 0.00784 µM) and the Cytotoxicity (Vero) was greater than 100 µg/mL. It also gave an MIC [32] of 0.001 µg/mL (≈ 0.00392 µM), an MIC (Human alphaherpesvirus 1 [20]; [41]) of 0.001 µg/mL (≈ 0.00392 µM) and an MIC [23, 41] of 0.001 µg/mL (≈ 0.00392 µM). For the same compound, the MIC [34] was 0.48 µg/mL (≈ 1.88 µM).
